Source: ChEMBL document CHEMBL1125411, “Effect of the 7-amino substituent on the inhibitory potency of mechanism-based isocoumarin inhibitors for porcine pancreatic and human neutrophil elastases: a 1.85-A X-ray structure of the complex between porcine pancreatic elastase and 7-[(N-tosylphenylalanyl)amino]-4-chloro-3- methoxyisocoumarin” (J Med Chem, 1992)

Tests used:
[1] = target: Pancreatic elastase (Sus scrofa) (UniProt P08419+P00772); assay: Inactivation of porcine pancreatic elastase (PPE) expressed as rate constant.; type: functional
Method in brief: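 PPE (0.1–2.0 μM) was incubated with inhibitor in 0.1 M Hepes, 0.5 M NaCl, pH 7.5, at 25 °C; inhibitor was added in Me2SO to a final 8–12% v/v. Aliquots taken over time were diluted 40–200-fold into Suc-Ala-Ala-Ala-NA (0.6–1.2 mM), with 4-nitroanilide release followed at 410 nm. First-order kobs came from ln(vt/v0) vs time and is given as kobs/[I].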

[2] = target: T1, Neutrophil elastase (Homo sapiens) (UniProt P08246); assay: Inactivation of human leukocyte (neutrophil) elastase (HLE)(HNE) as rate constant; type: functional
T1 sequence (whole entry): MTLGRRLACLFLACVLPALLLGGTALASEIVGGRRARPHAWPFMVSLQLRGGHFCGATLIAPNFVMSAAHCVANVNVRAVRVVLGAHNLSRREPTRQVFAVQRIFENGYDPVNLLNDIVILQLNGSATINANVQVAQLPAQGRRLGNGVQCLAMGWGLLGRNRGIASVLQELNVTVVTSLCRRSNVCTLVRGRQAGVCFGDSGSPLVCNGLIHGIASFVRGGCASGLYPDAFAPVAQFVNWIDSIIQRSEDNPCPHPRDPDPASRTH
Method in brief: (§1)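 HNE (0.1–2.0 μM) in 0.1 M Hepes, 0.5 M NaCl, pH 7.5, 25 °C, was incubated with inhibitor added from Me2SO (final 8–12% v/v). Timed aliquots were diluted 40–200-fold into MeO-Suc-Ala-Ala-Pro-Val-NA (0.1–0.125 mM), and residual activity was read at 410 nm. kobs came from ln(vt/v0) vs time and is reported as kobs/[I]. Very fast cases are lower limits.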

[3] = target: T1, Neutrophil elastase (Homo sapiens); assay: Compound was tested for the inactivation of human leukocyte (neutrophil) elastase(HLE)(HNE) expressed as rate constant; type: functional; method in brief: as §1
[4] = tested on: Pancreatic elastase (Sus scrofa); assay: Compound was tested for the inactivation of porcine pancreatic elastase(PPE) expressed as rate constant
[5] = target: T1, Neutrophil elastase (Homo sapiens); assay: Inactivation of human leukocyte (neutrophil) elastase(HLE)(HNE) as rate constant; method in brief: as §1

Row | SMILES | second-order inactivation rate constant (kobs/[I]) [1] [M⁻¹ s⁻¹] | kobs/[I] (second-order inactivation rate constant) [2] [M⁻¹ s⁻¹] | k obs / 1 [3] [M⁻¹ s⁻¹] | [I] [4] [µM] | k obs / 1 [5] [M⁻¹ s⁻¹]
1 | COc1oc(=O)c2cc(NC(=O)C(F)(F)C(F)(F)C(F)(F)F)ccc2c1Cl | 1100 | 47000 |  |  | 
2 | COc1oc(=O)c2cc(NC(=O)N(CCc3ccccc3)Cc3ccccc3)ccc2c1Cl | 17 | 12000 |  |  | 
3 | COc1oc(=O)c2cc(N=C=O)ccc2c1Cl | 650 |  | 9200 | 8.3 | 
4 | COc1oc(=O)c2cc(NC(=O)CC(CC(=O)O)c3ccccc3)ccc2c1Cl (centres undefined) | 100 | 66000 |  |  | 
5 | COc1oc(=O)c2cc(NC(=O)C(c3ccccc3)c3ccccc3)ccc2c1Cl | 20 | 52000 |  |  | 
6 | COc1oc(=O)c2cc(NC(=O)C(C)NS(=O)(=O)c3ccc(C)cc3)ccc2c1Cl (centres undefined) | 2500 | 55000 |  |  | 
7 | COC(=O)CCC(=O)Nc1ccc2c(Cl)c(OC)oc(=O)c2c1 | 2200 | 43000 |  |  | 
8 | COc1oc(=O)c2cc(NC(=O)OCc3ccccc3)ccc2c1Cl | 260 | 71000 |  |  | 
9 | COc1oc(=O)c2cc(NC(=O)C(NS(=O)(=O)c3ccc(C)cc3)C(C)C)ccc2c1Cl (centres undefined) | 1300 | 36000 |  |  | 
10 | COc1oc(=O)c2cc(NC(=O)CCC(=O)O)ccc2c1Cl | 900 | 9500 |  |  | 
11 | COc1oc(=O)c2cc(NC(=O)c3ccccc3C(=O)O)ccc2c1Cl | 2700 | 52000 |  |  | 
12 | CCOC(=O)Nc1ccc2c(Cl)c(OC)oc(=O)c2c1 | 2000 | 47000 |  |  | 
13 | COC(=O)c1ccccc1C(=O)Nc1ccc2c(Cl)c(OC)oc(=O)c2c1 | 7100 |  |  |  | 
14 | COC(=O)CCCC(=O)Nc1ccc2c(Cl)c(OC)oc(=O)c2c1 | 2800 | 54000 |  |  | 
15 | COc1oc(=O)c2cc(NC(=O)Oc3ccccc3)ccc2c1Cl | 850 |  |  | 8.8 | 13000
16 | COc1oc(=O)c2cc(NC(C)=O)ccc2c1Cl | 2300 | 30000 |  |  | 
17 | COc1oc(=O)c2cc(NC(=O)C(Cc3ccccc3)NS(=O)(=O)c3ccc(C)cc3)ccc2c1Cl (centres undefined) | 6500 | 200000 |  |  | 
18 | COc1oc(=O)c2cc(NC(=O)C(NS(=O)(=O)c3ccc(C)cc3)c3ccccc3)ccc2c1Cl (centres undefined) | 1500 | 84000 |  |  | 
19 | COc1oc(=O)c2cc(NC(=O)Cc3ccccc3)ccc2c1Cl | 2000 | 37000 |  |  | 
20 | COC(=O)Nc1cccc(C(=O)Nc2ccc3c(Cl)c(OC)oc(=O)c3c2)c1 | 2500 | 100000 |  |  | 
21 | COc1oc(=O)c2cc(NC(=O)CCCC(=O)O)ccc2c1Cl | 900 | 51000 |  |  | 
22 | COc1oc(=O)c2cc(NC(=O)CCc3ccccc3)ccc2c1Cl | 3100 | 66000 |  |  | 
23 | COc1oc(=O)c2cc(NC(=O)CC(c3ccccc3)c3ccccc3)ccc2c1Cl | 2400 | 130000 |  |  | 
24 | COc1oc(=O)c2cc(NC(=O)OCC3c4ccccc4-c4ccccc43)ccc2c1Cl | 20 |  | 10000 | 600 | 
25 | COc1oc(=O)c2cc(NC(=O)C(CC(C)C)NS(=O)(=O)c3ccc(C)cc3)ccc2c1Cl (centres undefined) | 6300 | 54000 |  |  | 
26 | COc1oc(=O)c2cc(NC(=O)Nc3ccccc3)ccc2c1Cl | 7300 | 49000 |  |  | 
